# Data from ChEMBL document CHEMBL1146556, “Acetophenone derivatives from Acronychia pedunculata” (J Nat Prod, 2003).
# How the values were obtained:
# [1] = tested on: Radical scavenging activity; assay: Antioxidant activity assessed as DPPH radical scavenging activity at 500 uM after 30 mins; assay type: functional
# Outline: (§1)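 Radical scavenging was read as percent inhibition after a 30 min incubation.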
# [2] = target: T1, Tyrosinase (Homo sapiens) (UniProt P14679); assay: Inhibition of tyrosinase at 500 uM
# T1 sequence (whole entry): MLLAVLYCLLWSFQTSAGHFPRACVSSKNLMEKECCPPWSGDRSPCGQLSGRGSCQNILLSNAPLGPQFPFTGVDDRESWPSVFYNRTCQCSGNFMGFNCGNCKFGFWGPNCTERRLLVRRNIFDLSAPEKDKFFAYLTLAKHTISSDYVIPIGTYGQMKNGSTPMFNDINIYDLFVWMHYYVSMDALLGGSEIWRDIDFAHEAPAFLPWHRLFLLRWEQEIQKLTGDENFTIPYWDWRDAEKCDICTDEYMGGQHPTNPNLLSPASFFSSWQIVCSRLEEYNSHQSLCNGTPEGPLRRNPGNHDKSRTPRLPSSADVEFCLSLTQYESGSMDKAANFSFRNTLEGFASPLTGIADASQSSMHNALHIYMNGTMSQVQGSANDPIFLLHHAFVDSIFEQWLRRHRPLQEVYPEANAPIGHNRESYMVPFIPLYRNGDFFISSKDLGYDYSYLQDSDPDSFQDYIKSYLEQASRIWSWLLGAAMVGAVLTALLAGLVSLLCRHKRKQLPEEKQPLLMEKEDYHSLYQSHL
# [3] = tested on: Radical scavenging activity; assay: Antioxidant activity assessed as DPPH radical scavenging activity after 30 mins; assay type: functional; outline: as §1
# [4] = target: T2, Tyrosinase (Homo sapiens, UniProt P14679); assay: Inhibition of tyrosinase
# T2 sequence (P14679 whole entry): T1 sequence (whole entry)
Compound,inhibition [2],IC50 [3],IC50 [4],inhibition [1]
COc1c(CC=C(C)C)c(O)c(C(=O)CC(C)C)c(O)c1C(C)=O,16.8%,,,8.3%
C=C(C)C(O)Cc1c(O)cc(O)c(C(C)=O)c1OC (stereo not drawn),8.1%,,,10.3%
COc1c(CC=C(C)C)c2c(c(O)c1C(C)=O)C=CC(C)(C)O2,2.5%,,,2.9%

# Continued, in another order:
inhibition [2],IC50 [3],IC50 [4],Compound,inhibition [1]
,493 µM,333 µM,COc1c(CC=C(C)C)c(O)c([C@H](CC(C)C)c2c(O)c(CC=C(C)C)c(O)c(C(C)=O)c2O)c(O)c1C(C)=O [ACROVESTONE],
,8.3 µM,,VITAMIN E,
11.8%,,,COc1c(CC=C(C)C)c(O)c(C=O)c(O)c1C(C)=O,3.1%
6.5%,,,COc1c(CC=C(C)C)c2c(c(O)c1C(C)=O)C[C@H](C(C)(C)O)O2,5.3%
